Experimental data from ChEMBL document CHEMBL1157730, “Diaryl piperidines as CB1 receptor antagonists” (Bioorg Med Chem Lett, 2010).

Experiments:
Cannabinoid receptor 1 = Cannabinoid receptor 1 (Homo sapiens, UniProt P21554); assay: Binding affinity to human CB1 receptor
Cannabinoid receptor 2 [1] = molecular target: T1, Cannabinoid receptor 2 (Homo sapiens, UniProt P34972); assay: Binding affinity to human CB2 receptor
Mus musculus [2] = assay: Reduction of food intake in DIO mouse model at 3 mg/kg, po after 2 hrs relative to control; format: functional; parameters: scale not given: the % may be the effect or the level left
Outline: (§1)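 Fed diet-induced obese mice; oral dosing 1 h before dark onset; food intake measured at 2, 4, 6 and 24 h and expressed as percent reduction versus vehicle-treated mice; significance threshold p<0.05.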

Mus musculus [3] = assay: Reduction of food intake in DIO mouse model at 3 mg/kg, po after 6 hrs relative to control; format: functional; parameters: scale not given: the % may be the effect or the level left; outline: as §1
[4] = Drug level in DIO mouse plasma at 3 mg/kg, po after 24 hrs; format: ADME, organism-based; parameters: dose 3 mg/kg, route oral; details: read-out: Drug uptake
Outline: (§2)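 Diet-induced obese mice dosed orally at 3 mg/kg, 1 h before dark onset; total drug concentrations in plasma (ng/mL) and brain (ng/g) measured at the 24-h time point.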

Mus musculus [5] = assay: Reduction of food intake in DIO mouse model at 3 mg/kg, po after 24 hrs relative to control; format: functional; parameters: scale not given: the % may be the effect or the level left; outline: as §1
[6] = Drug level in DIO mouse brain at 3 mg/kg, po after 24 hrs; format: ADME, organism-based; parameters: dose 3 mg/kg, route oral; details: read-out: Drug uptake; outline: as §2
Mus musculus [7] = assay: Reduction of food intake in DIO mouse model at 3 mg/kg, po after 4 hrs relative to control; format: functional; parameters: scale not given: the % may be the effect or the level left; outline: as §1
Cannabinoid receptor 2 [8] = molecular target: T1, Cannabinoid receptor 2; assay: Binding affinity to human CB2 receptor at 1 uM

Chain of Cannabinoid receptor 1 (P21554 whole entry): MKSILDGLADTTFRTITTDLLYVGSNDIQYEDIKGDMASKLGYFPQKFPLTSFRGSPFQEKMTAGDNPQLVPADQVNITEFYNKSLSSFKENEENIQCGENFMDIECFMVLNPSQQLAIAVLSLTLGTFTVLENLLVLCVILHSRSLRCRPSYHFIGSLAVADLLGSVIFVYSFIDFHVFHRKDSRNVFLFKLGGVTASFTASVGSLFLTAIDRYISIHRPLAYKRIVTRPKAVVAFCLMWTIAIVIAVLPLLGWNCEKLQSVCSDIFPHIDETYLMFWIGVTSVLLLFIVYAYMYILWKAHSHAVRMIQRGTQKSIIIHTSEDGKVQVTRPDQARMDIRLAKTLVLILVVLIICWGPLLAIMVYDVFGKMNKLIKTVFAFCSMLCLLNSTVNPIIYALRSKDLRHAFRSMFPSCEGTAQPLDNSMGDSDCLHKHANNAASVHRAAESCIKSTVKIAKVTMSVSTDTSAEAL
T1 sequence (P34972 whole entry): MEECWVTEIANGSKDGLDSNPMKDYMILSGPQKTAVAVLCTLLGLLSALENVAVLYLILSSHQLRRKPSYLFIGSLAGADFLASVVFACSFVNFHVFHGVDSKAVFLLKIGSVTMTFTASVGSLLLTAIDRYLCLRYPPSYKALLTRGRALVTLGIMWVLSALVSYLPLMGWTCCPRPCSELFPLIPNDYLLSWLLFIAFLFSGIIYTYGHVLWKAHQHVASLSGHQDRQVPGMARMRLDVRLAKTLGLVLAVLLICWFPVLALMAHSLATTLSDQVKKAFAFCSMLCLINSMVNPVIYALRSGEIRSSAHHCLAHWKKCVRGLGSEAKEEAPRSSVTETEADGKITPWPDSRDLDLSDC

O=S(=O)(C[C@@H]1CC[C@@H](c2ccc(Cl)cc2Cl)N(c2ccc(Cl)cc2)C1)NC1CCCCC1
Ki (Cannabinoid receptor 1): 35 nM
Ki (Cannabinoid receptor 2 [1]): 1250 nM

O=S(=O)(C1CC1)N1CCN(C[C@@H]2CC[C@@H](c3ccc(Cl)cc3Cl)N(c3ccc(Cl)cc3)C2)CC1
Ki (Cannabinoid receptor 1): 44 nM
Ki (Cannabinoid receptor 2 [1]): > 2220 nM

CC(=O)NCC[C@@H]1CC[C@@H](c2ccc(Cl)cc2Cl)N(c2ccc(Cl)cc2)C1
Ki (Cannabinoid receptor 1): 42 nM
Ki (Cannabinoid receptor 2 [1]): > 2400 nM

O=C(NC1CCC1)[C@@H]1CC[C@@H](c2ccc(Cl)cc2Cl)N(c2ccc(Cl)cc2)C1
Ki (Cannabinoid receptor 1): 33 nM
Ki (Cannabinoid receptor 2 [1]): 1380 nM

O=C1[C@@H](Cc2ccc(F)c(F)c2)CC[C@H](c2ccc(Cl)cc2)N1c1ccc(Cl)cc1 (relative stereo)
Ki (Cannabinoid receptor 1): 444 nM
Ki (Cannabinoid receptor 2 [1]): 574 nM

N#Cc1ccc(C(=O)NC[C@@H]2CC[C@@H](c3ccc(Cl)cc3Cl)N(c3ccc(Cl)cc3)C2)cc1
Activity (Mus musculus [2]): 22%
Activity (Mus musculus [3]): 24%
concentration at 24 h [4]: 28 ng/mL
Activity (Mus musculus [5]): 10%
Ki (Cannabinoid receptor 1): 5 nM
Ki (Cannabinoid receptor 2 [1]): 1410 nM
concentration at 24 h [6]: 12 ng/g
Activity (Mus musculus [7]): 22%

O=S(=O)(NCC[C@@H]1CC[C@@H](c2ccc(Cl)cc2Cl)N(c2ccc(Cl)cc2)C1)C1CC1
Ki (Cannabinoid receptor 1): 3.8 nM
Ki (Cannabinoid receptor 2 [1]): > 2220 nM

Fc1ccc(C[C@@H]2CC[C@H](c3ccc(Cl)cc3)N(c3ccc(Cl)cc3)C2)cc1F (relative stereo)
Ki (Cannabinoid receptor 1): > 1640 nM
Ki (Cannabinoid receptor 2 [1]): > 1850 nM

CC(C)(C)CC(=O)N1CCN(C[C@@H]2CC[C@@H](c3ccc(Cl)cc3Cl)N(c3ccc(Cl)cc3)C2)CC1
Activity (Mus musculus [2]): 0%
Activity (Mus musculus [3]): 3%
concentration at 24 h [4]: 1 ng/mL
Activity (Mus musculus [5]): 9%
Ki (Cannabinoid receptor 1): 13 nM
Ki (Cannabinoid receptor 2 [1]): > 2400 nM
Activity (Mus musculus [7]): 0%

O=S(=O)(NC[C@@H]1CC[C@@H](c2ccc(Cl)cc2Cl)N(c2ccc(Cl)cc2)C1)c1cccnc1
Ki (Cannabinoid receptor 1): 6 nM
Ki (Cannabinoid receptor 2 [1]): > 1850 nM

O=S(=O)(NC[C@@H]1CC[C@@H](c2ccc(Cl)cc2Cl)N(c2ccc(Cl)cc2)C1)C1CC1
Ki (Cannabinoid receptor 1): 158 nM
Ki (Cannabinoid receptor 2 [1]): > 1850 nM

CCCS(=O)(=O)NC[C@@H]1CC[C@@H](c2ccc(Cl)cc2Cl)N(c2ccc(Cl)cc2)C1
Ki (Cannabinoid receptor 1): 48 nM
inhibition (Cannabinoid receptor 2 [8]): 25%

O=S(=O)(NC[C@@H]1CC[C@@H](c2ccc(Cl)cc2Cl)N(c2ccc(Cl)cc2)C1)c1cccc2ccccc12
Ki (Cannabinoid receptor 1): 2.3 nM
inhibition (Cannabinoid receptor 2 [8]): 5%

O=S(=O)(NCCC1CCC(c2ccc(Cl)cc2Cl)N(c2ccc(Cl)cc2)C1)C1CC1 (single isomer, unassigned; enantiomer 2)
Ki (Cannabinoid receptor 1): 57 nM
Ki (Cannabinoid receptor 2 [1]): > 2400 nM

Fc1ccc(C[C@H]2CC[C@H](c3ccc(Cl)cc3Cl)N(c3ccc(Cl)cc3)C2)cc1F (relative stereo)
Ki (Cannabinoid receptor 1): 15 nM
Ki (Cannabinoid receptor 2 [1]): > 1850 nM

N#Cc1ccc(C(=O)NCC[C@@H]2CC[C@@H](c3ccc(Cl)cc3Cl)N(c3ccc(Cl)cc3)C2)cc1
Ki (Cannabinoid receptor 1): 5.1 nM
Ki (Cannabinoid receptor 2 [1]): > 2450 nM

NCC[C@@H]1CC[C@@H](c2ccc(Cl)cc2Cl)N(c2ccc(Cl)cc2)C1
Ki (Cannabinoid receptor 1): 61 nM
Ki (Cannabinoid receptor 2 [1]): > 2220 nM

O=C(NC[C@@H]1CC[C@@H](c2ccc(Cl)cc2Cl)N(c2ccc(Cl)cc2)C1)C1CC1
Ki (Cannabinoid receptor 1): 112 nM
inhibition (Cannabinoid receptor 2 [8]): 25%

Fc1ccc(C[C@H]2CC[C@H](c3ccc(Cl)cc3)N(c3ccc(Cl)cc3)C2)cc1F (relative stereo)
Ki (Cannabinoid receptor 1): 72 nM
Ki (Cannabinoid receptor 2 [1]): > 1770 nM

Fc1ccc(C[C@H]2CC[C@H](c3ccc(Cl)cc3)N(c3ccc(Cl)cc3Cl)C2)cc1F (relative stereo)
Ki (Cannabinoid receptor 1): 467 nM
Ki (Cannabinoid receptor 2 [1]): > 1850 nM

CC(C)(C)OC(=O)N1CCN(C[C@@H]2CC[C@@H](c3ccc(Cl)cc3Cl)N(c3ccc(Cl)cc3)C2)CC1
Ki (Cannabinoid receptor 1): 8 nM
Ki (Cannabinoid receptor 2 [1]): > 1850 nM

O=C(NCc1ccc(Cl)cc1)[C@@H]1CC[C@@H](c2ccc(Cl)cc2Cl)N(c2ccc(Cl)cc2)C1
Ki (Cannabinoid receptor 1): 63 nM
Ki (Cannabinoid receptor 2 [1]): > 1850 nM

O=C1[C@@H](Cc2ccc(F)c(F)c2)CC[C@H](c2ccc(Cl)cc2Cl)N1c1ccc(Cl)cc1 (relative stereo)
Ki (Cannabinoid receptor 1): 109 nM
Ki (Cannabinoid receptor 2 [1]): > 1680 nM

CC(=O)N1CCN(C[C@@H]2CC[C@@H](c3ccc(Cl)cc3Cl)N(c3ccc(Cl)cc3)C2)CC1
Ki (Cannabinoid receptor 1): 451 nM
Ki (Cannabinoid receptor 2 [1]): > 1850 nM

CS(=O)(=O)N1CCN(C[C@@H]2CC[C@@H](c3ccc(Cl)cc3Cl)N(c3ccc(Cl)cc3)C2)CC1
Ki (Cannabinoid receptor 1): 690 nM
Ki (Cannabinoid receptor 2 [1]): > 1850 nM

CC(C)(C)CCN1CCN(C[C@@H]2CC[C@@H](c3ccc(Cl)cc3Cl)N(c3ccc(Cl)cc3)C2)CC1
Ki (Cannabinoid receptor 1): 57 nM
Ki (Cannabinoid receptor 2 [1]): > 1500 nM

O=S(=O)(NCC[C@@H]1CC[C@@H](c2ccc(Cl)cc2Cl)N(c2ccc(Cl)cc2)C1)c1cccnc1
Ki (Cannabinoid receptor 1): 5.8 nM
Ki (Cannabinoid receptor 2 [1]): > 2220 nM

CC(C)CNC(=O)[C@@H]1CC[C@@H](c2ccc(Cl)cc2Cl)N(c2ccc(Cl)cc2)C1
Ki (Cannabinoid receptor 1): 33 nM
Ki (Cannabinoid receptor 2 [1]): 1580 nM

Clc1ccc(N2C[C@H](CN3CCNCC3)CC[C@H]2c2ccc(Cl)cc2Cl)cc1
Ki (Cannabinoid receptor 1): 554 nM
Ki (Cannabinoid receptor 2 [1]): > 2000 nM

O=S(=O)(NCCC1CCC(c2ccc(Cl)cc2Cl)N(c2ccc(Cl)cc2)C1)C1CC1 (stereo in doubt; 14f)
Activity (Mus musculus [2]): 39%
Activity (Mus musculus [3]): 38%
concentration at 24 h [4]: 15 ng/mL
Activity (Mus musculus [5]): 37%
Ki (Cannabinoid receptor 1): 3.4 nM
Ki (Cannabinoid receptor 2 [1]): > 2400 nM
concentration at 24 h [6]: 66 ng/g
Activity (Mus musculus [7]): 37%

O=C(NC1CCCCC1)[C@@H]1CC[C@@H](c2ccc(Cl)cc2Cl)N(c2ccc(Cl)cc2)C1
Ki (Cannabinoid receptor 1): 18 nM
Ki (Cannabinoid receptor 2 [1]): 368 nM

N#Cc1ccc(S(=O)(=O)NCC[C@@H]2CC[C@@H](c3ccc(Cl)cc3Cl)N(c3ccc(Cl)cc3)C2)cc1
Ki (Cannabinoid receptor 1): 4.2 nM
Ki (Cannabinoid receptor 2 [1]): > 2220 nM

CC(C)CCNS(=O)(=O)[C@@H]1CC[C@@H](c2ccc(Cl)cc2Cl)N(c2ccc(Cl)cc2)C1
Ki (Cannabinoid receptor 1): 9.1 nM
Ki (Cannabinoid receptor 2 [1]): 1380 nM

O=C1[C@H](Cc2ccc(F)c(F)c2)CC[C@H](c2ccc(Cl)cc2)N1c1ccc(Cl)cc1 (relative stereo)
Ki (Cannabinoid receptor 1): 714 nM
Ki (Cannabinoid receptor 2 [1]): > 1780 nM

NC[C@@H]1CC[C@@H](c2ccc(Cl)cc2Cl)N(c2ccc(Cl)cc2)C1
Ki (Cannabinoid receptor 1): 133 nM
Ki (Cannabinoid receptor 2 [1]): > 1850 nM
